From ChEMBL document CHEMBL3600328, “Bayesian models trained with HTS data for predicting β-haematin inhibition and in vitro antimalarial activity” (Bioorg Med Chem, 2015)

Tests used:
[1] = Inhibition of beta-hematin formation; assay type: physicochemical
How it was run: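 NP-40 detergent-mediated β-haematin formation assay, run per an earlier-published protocol.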

Plasmodium falciparum = test: Antimalarial activity against CQ-sensitive Plasmodium falciparum NF54 assessed as inhibition of parasite growth; assay type: functional, organism-based

SMILES	IC50 [1] [µM]	IC50 (Plasmodium falciparum) [µM]
Nc1cc(O)c2ccccc2n1	85	> 10
O=C(O)c1cc(-c2ccc(-c3ccccc3)cc2)nc2ccccc12	46	> 10
Cc1ccc(C(=O)C2=C(O)C(=O)N(Cc3cccnc3)[C@H]2c2ccc(Cl)c(Cl)c2)o1	88	> 10
C=C[C@H]1CN2CC[C@@H]1C[C@@H]2Cc1ccnc2ccccc12	66	0.082

The next compounds have a lower IC50 [1] than those just listed; values first:

IC50 [1] [µM]	SMILES	IC50 (Plasmodium falciparum) [µM]
22	COc1cc(-c2nc3cc([N+](=O)[O-])ccc3[nH]2)ccc1O	> 10
26	CN(C)CCNc1cc(-c2ccc3ccccc3c2)nc2ccccc12	0.079
